{"source": "ChEMBL document CHEMBL1770090", "about": "“Synthesis, antimicrobial, antioxidant, anti-hemolytic and cytotoxic evaluation of new imidazole-based heterocycles” (Eur J Med Chem, 2011)", "key": {"[1]": {"tested_on": "Klebsiella pneumoniae", "assay": "Antimicrobial activity against Klebsiella pneumoniae ATCC 13883 after 24 hrs by agar well diffusion method", "type": "functional", "summary_of_the_method": "(§1)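 Agar well diffusion. Inocula of 100 µL: bacteria 1 × 10^8 CFU/mL on nutrient agar, yeast 1 × 10^6 CFU/mL on Sabouraud dextrose agar, fungi 1 × 10^4 spore/mL on potato dextrose agar. 10 mm wells received 100 µL of compound at 100 mg/mL in DMSO. Bacteria incubated 24 h at 37 °C, fungi 48 h at 28 °C. Controls were DMSO, ciprofloxacin 50 µg/mL and ketoconazole 50 µg/mL. Inhibition zone diameter in mm, scored N.A. to ++++, average of triplicates.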"}, "[2]": {"tested_on": "Staphylococcus aureus", "assay": "Antimicrobial activity against Staphylococcus aureus ATCC 29213 after 24 hrs by agar well diffusion method", "type": "functional", "summary_of_the_method": "as §1"}, "[3]": {"tested_on": "Pseudomonas aeruginosa", "assay": "Antimicrobial activity against Pseudomonas aeruginosa ATCC 27953 after 24 hrs by agar well diffusion method", "type": "functional", "summary_of_the_method": "as §1"}, "[4]": {"tested_on": "Bacillus subtilis", "assay": "Antimicrobial activity against Bacillus subtilis ATCC 6633 after 24 hrs by agar well diffusion method", "type": "functional", "summary_of_the_method": "as §1"}, "[5]": {"tested_on": "Aspergillus niger", "assay": "Antimicrobial activity against Aspergillus niger after 48 hrs by agar well diffusion method", "type": "functional", "summary_of_the_method": "as §1"}, "[6]": {"assay": "Antioxidant activity assessed as ABTS radical scavenging activity at 2 mM", "type": "functional", "summary_of_the_method": "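ABTS (60 µM, 2 mL) was oxidized with MnO2 (25 mg/mL, 3 mL) in 0.1 M phosphate buffer pH 7, then centrifuged and filtered, with A734 adjusted to about 0.5. 50 µL of 2 mM compound in MeOH/phosphate buffer (1:1) was added. Colour loss expressed as % inhibition. L-ascorbic acid was the standard; blank and negative controls used MeOH/buffer.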"}, "[7]": {"assay": "Cytotoxicity against mouse EAC cells assessed as cell viability using trypan blue staining after 2 hrs by hemocytometer analysis", "type": "functional, cell-based", "details": "Ehrlich"}, "[8]": {"tested_on": "Candida albicans", "assay": "Antimicrobial activity against Candida albicans NRRL Y-477 after 48 hrs by agar well diffusion method", "type": "functional", "summary_of_the_method": "as §1"}, "[9]": {"assay": "Antioxidant activity in rat erythrocytes assessed as inhibition of peroxyl radicals-induced hemolysis at 2 mM after 2 hrs", "type": "functional", "details": "Erythrocyte, read-out: INH", "summary_of_the_method": "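Rat blood from cardiac puncture, heparinized. Erythrocytes were washed three times in 0.15 M NaCl. A 10% suspension in PBS pH 7.4 was mixed with an equal volume of 200 mM AAPH in PBS containing sample, then shaken at 37 °C for 2 h. Mixture diluted with 8 volumes of PBS and centrifuged; supernatant A540 compared with a water-lysed sample for complete hemolysis. L-ascorbic acid was the positive control. Mean ± SD.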"}, "[10]": {"tested_on": "Escherichia coli", "assay": "Antimicrobial activity against Escherichia coli ATCC 25922 after 24 hrs by agar well diffusion method", "type": "functional", "summary_of_the_method": "as §1"}, "[11]": {"tested_on": "Priestia megaterium", "assay": "Antimicrobial activity against Bacillus megaterium ATCC 9885 after 24 hrs by agar well diffusion method", "type": "functional", "summary_of_the_method": "as §1"}}, "data": [{"smiles": "C/C(=N\\N=C1\\NC(=O)/C(=C/c2cn(-c3ccccc3)nc2-c2cccs2)S1)c1nc(-c2ccccc2)[nH]c1C", "values": [{"measurement": "diameter of the inhibition zone (DIZ)", "setting": "[1]", "result": "<=4 mm"}, {"measurement": "diameter of the inhibition zone (DIZ)", "setting": "[2]", "result": "<=4 mm"}, {"measurement": "diameter of the inhibition zone (DIZ)", "setting": "[3]", "result": "<=4 mm"}, {"measurement": "diameter of the inhibition zone (DIZ)", "setting": "[4]", "result": "<=4 mm"}, {"measurement": "diameter of the inhibition zone (DIZ)", "setting": "[5]", "result": "<=4 mm"}, {"measurement": "inhibition", "setting": "[6]", "result": 76.2, "unit": "%"}, {"measurement": "IC50", "setting": "[7]", "result": 8.25, "unit": "µg/mL"}, {"measurement": "diameter of the inhibition zone (DIZ)", "setting": "[8]", "result": "<=4 mm"}, {"measurement": "percent hemolysis at 2000 µM", "setting": "[9]", "result": 3.45, "unit": "%"}, {"measurement": "diameter of the inhibition zone (DIZ)", "setting": "[10]", "result": "<=4 mm"}, {"measurement": "diameter of the inhibition zone (DIZ)", "setting": "[11]", "result": "<=4 mm"}]}, {"smiles": "CC1=NC(=N/N=C(\\C)c2nc(-c3ccccc3)[nH]c2C)/S/C1=N\\Nc1ccccc1", "values": [{"measurement": "diameter of the inhibition zone (DIZ)", "setting": "[1]", "result": "<=4 mm"}, {"measurement": "diameter of the inhibition zone (DIZ)", "setting": "[2]", "result": "<=4 mm"}, {"measurement": "diameter of the inhibition zone (DIZ)", "setting": "[3]", "result": "<=4 mm"}, {"measurement": "diameter of the inhibition zone (DIZ)", "setting": "[4]", "result": "<=4 mm"}, {"measurement": "diameter of the inhibition zone (DIZ)", "setting": "[5]", "result": "<=4 mm"}, {"measurement": "inhibition", "setting": "[6]", "result": 44.4, "unit": "%"}, {"measurement": "IC50", "setting": "[7]", "result": 20.2, "unit": "µg/mL"}, {"measurement": "diameter of the inhibition zone (DIZ)", "setting": "[8]", "result": "<=4 mm"}, {"measurement": "percent hemolysis at 2000 µM", "setting": "[9]", "result": 6.4, "unit": "%"}, {"measurement": "diameter of the inhibition zone (DIZ)", "setting": "[10]", "result": "<=4 mm"}, {"measurement": "diameter of the inhibition zone (DIZ)", "setting": "[11]", "result": "<=4 mm"}]}, {"smiles": "C/C(=N\\NC(=O)CC#N)c1nc(-c2ccccc2)[nH]c1C", "values": [{"measurement": "diameter of the inhibition zone (DIZ)", "setting": "[1]", "result": "<=4 mm"}, {"measurement": "diameter of the inhibition zone (DIZ)", "setting": "[2]", "result": "<=4 mm"}, {"measurement": "diameter of the inhibition zone (DIZ)", "setting": "[3]", "result": "<=4 mm"}, {"measurement": "diameter of the inhibition zone (DIZ)", "setting": "[4]", "result": "<=4 mm"}, {"measurement": "diameter of the inhibition zone (DIZ)", "setting": "[5]", "result": "<=4 mm"}, {"measurement": "inhibition", "setting": "[6]", "result": 48.2, "unit": "%"}, {"measurement": "IC50", "setting": "[7]", "result": 125, "unit": "µg/mL"}, {"measurement": "diameter of the inhibition zone (DIZ)", "setting": "[8]", "result": "<=4 mm"}, {"measurement": "percent hemolysis at 2000 µM", "setting": "[9]", "result": 3.65, "unit": "%"}, {"measurement": "diameter of the inhibition zone (DIZ)", "setting": "[10]", "result": "<=4 mm"}, {"measurement": "diameter of the inhibition zone (DIZ)", "setting": "[11]", "result": "<=4 mm"}]}, {"smiles": "C/C(=N\\NC(=O)/C(C#N)=C\\c1cn(-c2ccccc2)nc1-c1cccs1)c1nc(-c2ccccc2)[nH]c1C", "values": [{"measurement": "diameter of the inhibition zone (DIZ)", "setting": "[1]", "result": "<=4 mm"}, {"measurement": "diameter of the inhibition zone (DIZ)", "setting": "[2]", "result": "<=4 mm"}, {"measurement": "diameter of the inhibition zone (DIZ)", "setting": "[3]", "result": "<=4 mm"}, {"measurement": "diameter of the inhibition zone (DIZ)", "setting": "[4]", "result": "<=4 mm"}, {"measurement": "diameter of the inhibition zone (DIZ)", "setting": "[5]", "result": "<=4 mm"}, {"measurement": "inhibition", "setting": "[6]", "result": 34.6, "unit": "%"}, {"measurement": "IC50", "setting": "[7]", "result": 125, "unit": "µg/mL"}, {"measurement": "diameter of the inhibition zone (DIZ)", "setting": "[8]", "result": "<=4 mm"}, {"measurement": "percent hemolysis at 2000 µM", "setting": "[9]", "result": 5.55, "unit": "%"}, {"measurement": "diameter of the inhibition zone (DIZ)", "setting": "[10]", "result": "<=4 mm"}, {"measurement": "diameter of the inhibition zone (DIZ)", "setting": "[11]", "result": "<=4 mm"}]}, {"smiles": "C/C(=N\\NC(=O)/C(C#N)=C\\c1cn(-c2ccccc2)nc1-c1cc2ccccc2o1)c1nc(-c2ccccc2)[nH]c1C", "values": [{"measurement": "diameter of the inhibition zone (DIZ)", "setting": "[1]", "result": "<=4 mm"}, {"measurement": "diameter of the inhibition zone (DIZ)", "setting": "[2]", "result": "<=4 mm"}, {"measurement": "diameter of the inhibition zone (DIZ)", "setting": "[3]", "result": "<=4 mm"}, {"measurement": "diameter of the inhibition zone (DIZ)", "setting": "[4]", "result": "<=4 mm"}, {"measurement": "diameter of the inhibition zone (DIZ)", "setting": "[5]", "result": "<=4 mm"}, {"measurement": "inhibition", "setting": "[6]", "result": 34.6, "unit": "%"}, {"measurement": "IC50", "setting": "[7]", "result": 125, "unit": "µg/mL"}, {"measurement": "diameter of the inhibition zone (DIZ)", "setting": "[8]", "result": "<=4 mm"}, {"measurement": "percent hemolysis at 2000 µM", "setting": "[9]", "result": 5.55, "unit": "%"}, {"measurement": "diameter of the inhibition zone (DIZ)", "setting": "[10]", "result": "<=4 mm"}, {"measurement": "diameter of the inhibition zone (DIZ)", "setting": "[11]", "result": "<=4 mm"}]}, {"smiles": "C/C(=N\\N=C1\\NC(=O)/C(=C/c2cn(-c3ccccc3)nc2-c2cc3ccccc3o2)S1)c1nc(-c2ccccc2)[nH]c1C", "values": [{"measurement": "diameter of the inhibition zone (DIZ)", "setting": "[1]", "result": "<=4 mm"}, {"measurement": "diameter of the inhibition zone (DIZ)", "setting": "[2]", "result": "<=4 mm"}, {"measurement": "diameter of the inhibition zone (DIZ)", "setting": "[3]", "result": "<=4 mm"}, {"measurement": "diameter of the inhibition zone (DIZ)", "setting": "[4]", "result": "<=4 mm"}, {"measurement": "diameter of the inhibition zone (DIZ)", "setting": "[5]", "result": "<=4 mm"}, {"measurement": "inhibition", "setting": "[6]", "result": 35.9, "unit": "%"}, {"measurement": "IC50", "setting": "[7]", "result": 125, "unit": "µg/mL"}, {"measurement": "diameter of the inhibition zone (DIZ)", "setting": "[8]", "result": "<=4 mm"}, {"measurement": "percent hemolysis at 2000 µM", "setting": "[9]", "result": 1.5, "unit": "%"}, {"measurement": "diameter of the inhibition zone (DIZ)", "setting": "[10]", "result": "<=4 mm"}, {"measurement": "diameter of the inhibition zone (DIZ)", "setting": "[11]", "result": "<=4 mm"}]}, {"smiles": "O=C1O[C@H]([C@@H](O)CO)C(O)=C1O", "note": "[ASCORBIC ACID]", "values": [{"measurement": "inhibition", "setting": "[6]", "result": 88.6, "unit": "%"}, {"measurement": "percent hemolysis at 2000 µM", "setting": "[9]", "result": 0.85, "unit": "%"}]}, {"smiles": "CC(=O)N1CCN(c2ccc(OCC3COC(Cn4ccnc4)(c4ccc(Cl)cc4Cl)O3)cc2)CC1", "note": "(configuration not stated) [KETOCONAZOLE]", "values": [{"measurement": "diameter of the inhibition zone (DIZ)", "setting": "[1]", "result": "<=4 mm"}, {"measurement": "diameter of the inhibition zone (DIZ)", "setting": "[2]", "result": "<=4 mm"}, {"measurement": "diameter of the inhibition zone (DIZ)", "setting": "[3]", "result": "<=4 mm"}, {"measurement": "diameter of the inhibition zone (DIZ)", "setting": "[4]", "result": "<=4 mm"}, {"measurement": "diameter of the inhibition zone (DIZ)", "setting": "[5]", "result": ">=21 mm"}, {"measurement": "diameter of the inhibition zone (DIZ)", "setting": "[8]", "result": ">=21 mm"}, {"measurement": "diameter of the inhibition zone (DIZ)", "setting": "[10]", "result": "<=4 mm"}, {"measurement": "diameter of the inhibition zone (DIZ)", "setting": "[11]", "result": "<=4 mm"}]}, {"smiles": "O=c1[nH]cc(F)c(=O)[nH]1", "note": "[FLUOROURACIL]", "values": [{"measurement": "IC50", "setting": "[7]", "result": 1.5, "unit": "µg/mL"}]}]}
